Test results reported in ChEMBL document CHEMBL1142077, “Inhibition of Plasmodium falciparum oocyst production by membrane-permeant cysteine protease inhibitor E64d” (2007).
The source made the active and inactive calls. The rule behind the calls is not given here.

How the values were obtained:
[1] = system: Plasmodium falciparum; assay: Inhibition of Pfs230 processing after 1 hrs in Plasmodium falciparum 3D7 at 10 uM in emergence medium; assay type: functional, organism-based
Outline: (§1)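 Mature stage V 3D7 gametocytes preincubated 1 h at 37°C in complete RPMI 1640 with inhibitor or DMSO (saponin 0.001% present or absent during this incubation). Cells then pelleted and resuspended in an equal volume of emergence medium (10 µM xanthurenic acid, glucose, NaCl, 8 mM Tris-Cl pH 8.2) at RT. Medium harvested after 1 h and clarified by centrifugation. Readout: immunoblot with Pfs230 region A (aa 304–378) antibodies, scoring 47-kDa and 35-kDa fragments.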

[2] = system: Plasmodium falciparum; assay: Inhibition of Pfs230 processing after 1 hrs in Plasmodium falciparum 3D7 at 10 uM in emergence medium with 0.001% saponin; assay type: functional, organism-based; outline: as §1
[3] = system: Plasmodium falciparum; assay: Inhibition of gametogenesis after 1 hrs in Plasmodium falciparum 3D7 at 10 uM in emergence medium; assay type: functional, organism-based
Outline: (§2)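 Mature 3D7 gametocytes incubated 1 h with inhibitor or an equal volume of DMSO, then pelleted. Gametogenesis triggered by adding an equal volume of emergence medium (xanthurenic acid, pH 8.2, RT). Scored on Giemsa-stained thin smears before and 15 min after the stimulus (emergence), and by bright-field observation of exflagellation centers 15–30 min after the stimulus.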

[4] = system: Plasmodium falciparum; assay: Inhibition of exflagellation after 1 hrs in Plasmodium falciparum 3D7 at 10 uM in emergence medium; assay type: functional, organism-based; outline: as §2
[5] = system: Plasmodium falciparum; assay: Inhibition of Pfs230 processing after 1 hrs in Plasmodium falciparum 3D7 at 100 uM in emergence medium; assay type: functional, organism-based; outline: as §1
[6] = system: Plasmodium falciparum; assay: Gametocyte morphology as exflagellation after 15-30 min in Plasmodium falciparum 3D7 at 100 uM for 1hr in emergence medium; assay type: functional, organism-based
[7] = system: Plasmodium falciparum; assay: Inhibition of oocyst production after 7 days in Anopheles stephensi SxK Nij fed human serum infected with Plasmodium falciparum 3D7 stage V gametocyte at 10 uM for 1 hr; assay type: functional, organism-based
Outline: (§3)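 Strain 3D7 stage V gametocyte cultures treated 1 h with inhibitor or DMSO, 0.3 ml pelleted onto 150 µl packed erythrocytes, supernatant replaced by 120 µl normal human serum with active complement; membrane feeder at 39°C, mosquitoes gorge 10 min, kept 7 days at 26°C, >80% humidity. Midguts mercurochrome-stained, oocysts counted; geometric mean per midgut versus DMSO control gives percent reduction; Kruskal-Wallis.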

[8] = system: Plasmodium falciparum; assay: Inhibition of oocyst production after 7 days in Anopheles stephensi SxK Nij fed human serum infected with Plasmodium falciparum NF54 stage V gametocyte at 100 uM for 15 min; assay type: functional
Outline: (§4)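 Isolate NF54 stage V gametocytes treated for stated times with 100 µM inhibitor or DMSO, pelleted onto packed erythrocytes in normal human serum with active complement, membrane-fed (39°C) to Anopheles stephensi SxK Nij for 10 min; mosquitoes kept 7 days at 26°C. Midguts mercurochrome-stained, oocysts counted, 16 to 20 mosquitoes per feeding; geometric mean oocysts per midgut versus control; Kruskal-Wallis.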

[9] = system: Plasmodium falciparum; assay: Inhibition of gametogenesis after 1 hrs in Plasmodium falciparum 3D7 at 100 uM in emergence medium; assay type: functional, organism-based
[10] = system: Plasmodium falciparum; assay: Inhibition at day 7 of Plasmodium falciparum 3D7 oocyst production in human serum at 100 uM for 1 hrs prior to feeding Anopheles stephensi SxK Nij; assay type: functional; details: 3D7, Serum; outline: as §3
[11] = system: Plasmodium falciparum; assay: Inhibition of oocyst production after 7 days in Anopheles stephensi SxK Nij fed human serum infected with Plasmodium falciparum NF54 stage V gametocyte at 100 uM for 1 hr; assay type: functional; outline: as §4
[12] = system: Plasmodium falciparum; assay: Inhibition of oocyst production after 7 days in Anopheles stephensi SxK Nij fed human serum infected with Plasmodium falciparum NF54 stage V gametocyte at 100 uM for 30 min; assay type: functional; outline: as §4

| Structure (SMILES) | Activity [1] | Activity [2] | Activity [3] | Activity [4] | Activity [5] | Activity [6] | Activity [7] | inhibition at 100 µM [8] | Activity [9] | inhibition at 100 µM [10] | inhibition at 100 µM [11] | inhibition at 100 µM [12] |
| --- | --- | --- | --- | --- | --- | --- | --- | --- | --- | --- | --- | --- |
| CC(C)C[C@H](NC(=O)C(CCc1ccccc1)NC(=O)CF)C(=O)NC(=O)N1CCOCC1 (some centres not stated) | inactive | Active | inactive | inactive | inactive |  |  |  |  |  |  |  |
| CCOC(=O)[C@H]1O[C@@H]1C(=O)N[C@@H](CC(C)C)C(=O)NCCC(C)C [ALOXISTATIN] |  |  |  |  |  | inactive | inactive | 79% | inactive | 81% | 100% | 98% |
